Calls of active or inactive are those of the source.

For orientation: IC50 means the concentration needed to halve the response being measured. A high value points to weaker potency. By half-life is commonly meant the time needed for the level to fall by half in the phase considered. A low value points to rapid decline.

Data set [1] can be described thus: Drug degradation in PBS assessed as PTX release at pH 7.4 after 48 hrs by HPLC analysis. The note with it: buffer, pH 7.4, 48 h.
The subject of a further data set is NCI/ADR-RES. The data set can be described thus: Cytotoxicity against human MCF7/ADR cells after 72 hrs by SRB assay. It counts as functional, cell-based. On the technique in general: Sulforhodamine B stains cellular protein and so reports cell mass.
The target of data set [2] is T1, Histone deacetylase (Homo sapiens) (UniProt Q13547+O15379+Q9UBN7+Q92769+Q9UQL6+Q8WUI4+Q9BY41+Q96DB2+P56524+Q9UKV0+Q969S8). The data set can be described thus: Inhibition of HDAC in human MCF7/ADR cells assessed as increase in tubulin acetylation measured after 10 to 24 hrs by Western blot analysis. The note with it: NCI/ADR-RES, time hrs 10-24. It counts as cell-based. The essentials:
(§1)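 Cells in logarithmic phase seeded in 6-well plates and cultured overnight. Compound exposure at 37 °C for 10 h and 24 h, with untreated cells as control. Cells lysed in RIPA buffer and lysates boiled. Proteins separated by SDS-PAGE and semidry-transferred to nitrocellulose. Membranes probed with primary antibody overnight at 4 °C, then HRP-conjugated secondary antibody for 1 h at room temperature. Detection by chemiluminescence imaging.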

Data set [3] in a line: Half life in human plasma by HPLC analysis. In kind it is ADME, cell-free. The essentials: (§2)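 Co-prodrug diluted into human or mouse plasma and incubated at 37 °C. Sampled at 0.5, 1, 2, 3, 4, 5 and 6 h. Each aliquot quenched with an equal volume of cold acetonitrile and centrifuged. Supernatant analysed by RP-HPLC, with compounds quantified against an external-standard concentration–area curve.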

Another data set concerns MCF7. The data set can be described thus: Cytotoxicity against human MCF7 cells after 72 hrs by SRB assay. In kind it is functional, cell-based. The note with it: MCF7, 72 h.
In data set [4] the target is T1, Histone deacetylase (Homo sapiens). The data set can be described thus: Inhibition of HDAC in human HCT-116 cells assessed as increase in tubulin acetylation measured after 10 to 24 hrs by Western blot analysis. It counts as cell-based. The settings on record: time hrs 10-24. A digest of the protocol:
as §1
Background: In western blotting, separated proteins are transferred to a membrane and probed.

A short description of data set [5]: Half life in mouse plasma by HPLC analysis. It counts as ADME, cell-free. A digest of the protocol:
as §2

Data set [6] concerns the target T1, Histone deacetylase (Homo sapiens). The data set can be described thus: Inhibition of HDAC in human MCF7 cells assessed as increase in tubulin acetylation measured after 10 to 24 hrs by Western blot analysis. It counts as cell-based. The note with it: time hrs 10-24. The essentials: as §1
Another data set relates to HCT-116. The data set can be described thus: Cytotoxicity against human HCT-116 cells after 72 hrs by SRB assay. In kind it is functional, cell-based. The note with it: HCT-116, 72 h.
The nature of data set [7]: Drug degradation in PBS assessed as SAHA release at pH 7.4 after 48 hrs by HPLC analysis. The note with it: buffer, pH 7.4, 48 h.
Data set [8] is described as follows: Retention time of the compound by HPLC method. In kind it is physicochemical. The essentials:
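Reversed-phase HPLC with a gradient of acetonitrile and water, both containing 0.1% formic acid, at 1 mL/min. Gradient ran 5% to 95% acetonitrile over 0–15 min, then held at 95% from 15 to 25 min. Injection volume 50 µL.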

Data set [9] is described as follows: Half life of compound in PBS buffer at pH 7.4 by HPLC analysis. It counts as physicochemical. A digest of the protocol: (§3)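 Co-prodrug stock diluted in 10 mM PBS at pH 7.4 or 6.0 and held at 37 °C. Sampled at 0.5, 1, 2, 3, 4, 6, 12 and 24 h. Intact co-prodrug, released PTX and released SAHA resolved by RP-HPLC. Amounts taken from external-standard concentration curves.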

A short description of data set [10]: Stability in PBS at pH 6 assessed as compound remaining after 24 hrs by HPLC analysis. In kind it is physicochemical. The settings on record: read-out: Stabilty. The essentials:
as §3

Turning to `CC(=O)O[C@H]1C(=O)[C@@]2(C)[C@H]([C@H](OC(=O)c3ccccc3)[C@]3(O)C[C@H](OC(=O)[C@H](OC(=O)CNC(=O)ONC(=O)CCCCCCC(=O)Nc4ccccc4)[C@@H](NC(=O)c4ccccc4)c4ccccc4)C(C)=C1C3(C)C)[C@]1(OC(C)=O)CO[C@@H]1C[C@@H]2O`, the Drug degradation is recorded as 50.3% in data set [1] and 56.8% in data set [7]. Moreover, the results for the IC50 with NCI/ADR-RES, in the data set on MCF7 and in the data set with HCT-116 were 1380 nM, 1.5 nM and 9.55 nM, respectively. Further, the inhibition result in data set [2], in data set [4] and in data set [6] was “Active” each time. For the same molecule, the half-life is 30 min in data set [3], 30 min in data set [5] and 120 min in data set [9]. The Retention_time in [8] came to 14.62 min. In [10], the remaining at 24 h was over 85%.
For `CC(=O)O[C@H]1C(=O)[C@@]2(C)[C@H]([C@H](OC(=O)c3ccccc3)[C@]3(O)C[C@H](OC(=O)[C@H](OC(=O)CCC(=O)ONC(=O)CCCCCCC(=O)Nc4ccccc4)[C@@H](NC(=O)c4ccccc4)c4ccccc4)C(C)=C1C3(C)C)[C@]1(OC(C)=O)CO[C@@H]1C[C@@H]2O`, the IC50 in the data set on NCI/ADR-RES stood at 4020 nM; with MCF7, 62.4 nM; in the data set on HCT-116 it was 144 nM. For the same molecule, the half-life in data set [3] and in data set [5] was 30 min throughout. For the same molecule, the Retention_time in data set [8] was determined as 15.06 min. In data set [10], the remaining at 24 h was over 85%.
`O=C(CCCCCCC(=O)Nc1ccccc1)NO` [VORINOSTAT]: the Retention_time in data set [8] is 8.42 min.
Turning to `CC(=O)O[C@H]1C(=O)[C@@]2(C)[C@H]([C@H](OC(=O)c3ccccc3)[C@]3(O)C[C@H](OC(=O)[C@H](O)[C@@H](NC(=O)c4ccccc4)c4ccccc4)C(C)=C1C3(C)C)[C@]1(OC(C)=O)CO[C@@H]1C[C@@H]2O` [PACLITAXEL], the results for the 50% inhibitory concentration (IC50) with NCI/ADR-RES and with MCF7 were over 10000 nM and under 1.5 nM, respectively. For the same molecule, the inhibition entry in data set [2], in data set [4] and in [6] was “Active” in each case. The Retention_time in data set [8] is on record as 13.81 min.
For the molecule `CC(=O)O[C@H]1C(=O)[C@@]2(C)[C@H]([C@H](OC(=O)c3ccccc3)[C@]3(O)C[C@H](OC(=O)[C@H](OC(=O)CCC(=O)O)[C@@H](NC(=O)c4ccccc4)c4ccccc4)C(C)=C1C3(C)C)[C@]1(OC(C)=O)CO[C@@H]1C[C@@H]2O`, the Retention_time in data set [8] turned out to be 13.63 min.

For the origin of these results see ChEMBL document CHEMBL4665631, “Synthesis and biological evaluation of paclitaxel and vorinostat co-prodrugs for overcoming drug resistance in cancer therapy in vitro” (Bioorg Med Chem, 2019).
